Test [1] can be described thus: Inhibition of beta-hematin polymerization. Details: species or system Plasmodium falciparum.
Test [2] deals with Plasmodium falciparum. The test can be described thus: Antiplasmodial activity against Plasmodium falciparum NF54. It counts as functional, organism-based.
For test [3], the system named is Mus musculus. The test can be described thus: Mean survival time of Swiss mice (Mus musculus) infected with Plasmodium yoelii N67 at 30 mg/kg, intraperitoneally. It counts as functional. The settings on record: route intraperitoneal. In short, it runs like this:
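Swiss mice infected with P. yoelii N-67; test compounds at 30 mg/kg given intraperitoneally once daily on four consecutive days; saline-treated mice as controls. Mice followed for 28 days; mean survival time (± SE) counted only for mice dying within that period, with survivors beyond 28 days excluded.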

Test [4] relates to Plasmodium yoelii. Briefly: Antimalarial activity against Plasmodium yoelii N67 infected in Swiss mice (Mus musculus) at 30 mg/kg, intraperitoneally. Conditions: route intraperitoneal. It counts as functional. The procedure, abridged:
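Swiss mice infected with P. yoelii N-67, dosed ip at 30 mg/kg once daily for four consecutive days; saline-treated controls. Parasitaemia on day 4 gives % suppression = [(C − T)/C] × 100 (C, T = control, treated parasitaemia). Mean survival time counted only for mice dying within the 28-day observation period; survivors beyond 28 days excluded.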

The values that follow come from ChEMBL document CHEMBL1139844, “Synthesis and antimalarial activity of side chain modified 4-aminoquinoline derivatives” (J Med Chem, 2007).

Molecules are shown by their SMILES. In brackets after ≈: the same amount, converted by molar mass.

The term MIC denotes the smallest concentration in the dilution series that meets the test's criterion for growth inhibition. A lower MIC goes with greater potency. Take `O=C1c2ccccc2SC(c2c(Cl)cccc2Cl)N1CCNc1ccnc2cc(Cl)ccc12` (stereo not given): the IC50 in test [1] is 0.49 equivalents. Further, in test [2], the IC50 is 291 nM and the MIC turned out to be 5.88 µM (≈ 3.03 µg/mL).

On to `O=C1c2ccccc2SC(c2c(Cl)cccc2Cl)N1CCCCNc1ccnc2cc(Cl)ccc12` (stereo not given), for which the IC50 in test [1] came to 0.97 equivalents. In test [2], this compound displayed an IC50 of 3070 nM and a minimal inhibitory concentration (MIC) of 13.8 µM (≈ 7.5 µg/mL).

Take `O=C1c2ccccc2SC(c2c(Cl)cccc2Cl)N1CCCNc1ccnc2cc(Cl)ccc12` (stereo not given): in test [1], the IC50 stood at 0.65 equivalents. In test [2], this compound yielded an IC50 of 2190 nM and a minimum inhibitory concentration (MIC) of 9.45 µM (≈ 5 µg/mL).

Turning to `O=C1CCSC(c2c(Cl)cccc2Cl)N1CCCCNc1ccnc2cc(Cl)ccc12` (stereo not given), the IC50 in test [1] came to 0.58 equivalents; in test [2], 7150 nM. Besides, the lowest concentration to inhibit growth in test [2] (MIC) was 15.2 µM (≈ 7.5 µg/mL).

For `O=C1c2ccccc2SC(c2ccc(Cl)cc2)N1CCNc1ccnc2cc(Cl)ccc12` (stereo not given), the MST in test [3] came to 15.2 days. Besides, in test [1], the IC50 was determined as 0.24 equivalents. In addition, in test [2], the IC50 came to 13 nM and the minimal inhibitory concentration (MIC) amounted to 0.26 µM (≈ 0.125 µg/mL). Moreover, in test [4], the Activity came out at 81%.

In test [1], `O=C1CSCN1CCCCNc1ccnc2cc(Cl)ccc12` came in with an IC50 of 0.91 equivalents. In test [2], this compound displayed an IC50 of 2650 nM and a minimal inhibitory concentration (MIC) of 5.96 µM (≈ 2 µg/mL).

On to `O=C1c2ccccc2SCN1CCNc1ccnc2cc(Cl)ccc12`, for which the MST in test [3] is 11.4 days. The figures for the IC50 in test [1] and in test [2] were 0.94 equivalents and 65 nM, respectively. For the same compound, the MIC in test [2] stood at 0.68 µM (≈ 0.252 µg/mL). For the same compound, the Activity in test [4] came to 48.33%.

With `O=C1CCSC(c2ccc(Cl)cc2)N1CCCCNc1ccnc2cc(Cl)ccc12` (stereo not given), in test [3], the MST is 13.8 days. Besides, the IC50 in test [1] came out at 0.76 equivalents. In addition, in test [2], the IC50 turned out to be 271 nM and 0.54 µM (≈ 0.249 µg/mL) was the least that counted as inhibitory (MIC). Besides, the Activity in test [4] was determined as 62.32%.

Regarding `O=C1c2ccccc2SCN1CCCCNc1ccnc2cc(Cl)ccc12`, the IC50 came out at 0.89 equivalents in test [1] and 1510 nM in test [2]. Further, the MIC in test [2] came to 2.51 µM (≈ 0.999 µg/mL).

As to `O=C1CSC(c2c(Cl)cccc2Cl)N1CCCNc1ccnc2cc(Cl)ccc12` (stereo not given), the MST in test [3] is 10.6 days. In test [1], the IC50 was 0.39 equivalents. In test [2], this compound showed an IC50 of 138 nM and an MIC of 0.27 µM (≈ 0.126 µg/mL). In test [4], the Activity stood at 40.08%.

In turn, `CC1SCN(CCNc2ccnc3cc(Cl)ccc23)C1=O` (stereo not given) had an IC50 in test [1] of 1.05 equivalents. In test [2], this compound gave an IC50 of 1680 nM and a minimal inhibitory concentration (MIC) of 3.11 µM (≈ 1 µg/mL).

For `O=C1CCSC(c2c(Cl)cccc2Cl)N1CCCNc1ccnc2cc(Cl)ccc12` (stereo not given), the IC50 in test [1] was 0.88 equivalents. Moreover, in test [2], the IC50 came to 6150 nM and the MIC was determined as 10.4 µM (≈ 5 µg/mL).

As to `O=C1c2ccccc2SCN1CCCNc1ccnc2cc(Cl)ccc12`, the IC50 was 0.78 equivalents in test [1] and 429 nM in test [2]. In addition, the minimal inhibitory concentration (MIC) in test [2] came out at 1.3 µM (≈ 0.499 µg/mL).

In the case of `O=C1CSC(c2ccc(Cl)cc2)N1CCNc1ccnc2cc(Cl)ccc12` (stereo not given), the figures for the IC50 in test [1] and in test [2] were 0.75 equivalents and 980 nM, respectively. In test [2], this compound gave a minimal inhibitory concentration (MIC) of 1.2 µM (≈ 0.502 µg/mL).

Compound `O=C1CCSC(c2ccc(Cl)cc2)N1CCNc1ccnc2cc(Cl)ccc12` (stereo not given) showed an IC50 in test [1] of 0.47 equivalents. Besides, in test [2], the IC50 is 4070 nM and the MIC amounted to 4.62 µM (≈ 2 µg/mL).

`O=C1CSC(c2ccc(Cl)cc2)N1CCCCNc1ccnc2cc(Cl)ccc12` (stereo not given): the values for the IC50 in test [1] and in test [2] were 0.85 equivalents and 1980 nM, respectively. For the same compound, it took 4.08 µM (≈ 1.82 µg/mL) to inhibit growth in test [2] (MIC).

In test [1], `O=C1CCSCN1CCCNc1ccnc2cc(Cl)ccc12` had an IC50 of 0.96 equivalents. In test [2], the IC50 was determined as 1810 nM and the minimal inhibitory concentration (MIC) worked out at 2.48 µM (≈ 0.833 µg/mL).

For `O=C1c2ccccc2SC(c2ccc(Cl)cc2)N1CCCCNc1ccnc2cc(Cl)ccc12` (stereo not given), the IC50 in test [1] came out at 0.95 equivalents. In test [2], this compound came in with an IC50 of 1270 nM and an MIC of 2.17 µM (≈ 1.1 µg/mL).

Consider `O=C1CSC(c2c(Cl)cccc2Cl)N1CCNc1ccnc2cc(Cl)ccc12` (stereo not given), for which the MST in test [3] came to 14.6 days. The same compound registered an IC50 in test [1] of 0.46 equivalents. Besides, in test [2], the IC50 was found to be 39 nM and 0.55 µM (≈ 0.249 µg/mL) was the least that counted as inhibitory (MIC). The same compound displayed an Activity in test [4] of 76.08%.

On to `O=C1CSCN1CCNc1ccnc2cc(Cl)ccc12`, for which, in test [1], the IC50 came out at 0.98 equivalents. Besides, in test [2], the IC50 stood at 2140 nM and the minimum inhibitory concentration (MIC) was 3.25 µM (≈ 1 µg/mL).

In turn, `O=C1CSC(c2c(Cl)cccc2Cl)N1CCCCNc1ccnc2cc(Cl)ccc12` (stereo not given) yielded an IC50 in test [1] of 0.64 equivalents. In test [2], this compound displayed an IC50 of 3030 nM and an MIC of 6.17 µM (≈ 2.97 µg/mL).

Turning to `CC1SCN(CCCCNc2ccnc3cc(Cl)ccc23)C1=O` (stereo not given), the IC50 in test [1] came out at 0.98 equivalents. Further, in test [2], the IC50 turned out to be 1290 nM and 5.73 µM (≈ 2 µg/mL) was the least that counted as inhibitory (MIC).

With `CC1SCN(CCCNc2ccnc3cc(Cl)ccc23)C1=O` (stereo not given), the IC50 in test [1] was 1.02 equivalents; in test [2], 2330 nM. Besides, in test [2], the lowest concentration to inhibit growth (MIC) was 5.65 µM (≈ 1.9 µg/mL).

`O=C1CCSC(c2c(Cl)cccc2Cl)N1CCNc1ccnc2cc(Cl)ccc12` (stereo not given) returned an IC50 in test [1] of 0.45 equivalents. Moreover, in test [2], the IC50 was found to be 3270 nM and the minimal inhibitory concentration (MIC) was found to be 4.28 µM (≈ 2 µg/mL).

`O=C1CCSC(c2ccc(Cl)cc2)N1CCCNc1ccnc2cc(Cl)ccc12` (stereo not given) displayed an MST in test [3] of 12 days. Also, in test [1], the IC50 is 0.62 equivalents. In test [2], this compound came in with an IC50 of 14 nM and a minimal inhibitory concentration (MIC) of 0.28 µM (≈ 0.125 µg/mL). In test [4], the Activity is given as 23.5%.

The compound `O=C1CCSCN1CCCCNc1ccnc2cc(Cl)ccc12` showed an IC50 in test [1] of 0.89 equivalents. In test [2], this compound had an IC50 of 1810 nM and a minimal inhibitory concentration (MIC) of 2.86 µM (≈ 1 µg/mL).

Compound `O=C1c2ccccc2SC(c2ccc(Cl)cc2)N1CCCNc1ccnc2cc(Cl)ccc12` (stereo not given) gave an IC50 in test [1] of 0.46 equivalents. Further, in test [2], the IC50 stood at 1030 nM and 2.02 µM (≈ 0.999 µg/mL) was the least that counted as inhibitory (MIC).

As for `O=C1CSC(c2ccc(Cl)cc2)N1CCCNc1ccnc2cc(Cl)ccc12` (stereo not given), in test [1], the IC50 came to 0.56 equivalents. In test [2], this compound returned an IC50 of 1040 nM and an MIC of 1.16 µM (≈ 0.502 µg/mL).

In the case of `O=C1CCSCN1CCNc1ccnc2cc(Cl)ccc12`, the IC50 in test [1] was 0.99 equivalents. In test [2], the IC50 came to 2920 nM and the MIC is 6.21 µM (≈ 2 µg/mL).

For the compound `O=C1CSCN1CCCNc1ccnc2cc(Cl)ccc12`, in test [1], the IC50 was determined as 0.96 equivalents. In test [2], this compound registered an IC50 of 1650 nM and an MIC of 3.11 µM (≈ 1 µg/mL).

For the compound `CCN(CC)CCCC(C)Nc1ccnc2cc(Cl)ccc12` (stereo not given) [CHLOROQUINE], the MST in test [3] was found to be 20 days. In test [2], this compound displayed an MIC of 0.39 µM (≈ 0.125 µg/mL). For the same compound, the Activity in test [4] worked out at 99.99%.
